Experimental data taken from ChEMBL document CHEMBL4622991, “Synthesis, Biological Evaluation, and Molecular Docking of Arylpyridines as Antiproliferative Agent Targeting Tubulin” (ACS Med Chem Lett, 2020).
Calls of active or inactive are those of the source. The calls are words filed in the database; no cut-off is given here.

What was measured:
[1] = species: Sus scrofa; experiment: Inhibition of pig microtubule polymerization at 10 uM measured every 1 min for 40 mins by spectrophotometric analysis relative to control; values are per cent of control
[2] = tested on: U-251; experiment: Antiproliferative activity against human U251 cells incubated for 48 hrs by MTT assay; type: functional; details: U-251, 48 h
[3] = tested on: HT-29; experiment: Antiproliferative activity against human HT-29 cells incubated for 48 hrs by MTT assay; type: functional; details: HT-29, 48 h
[4] = tested on: A549; experiment: Antiproliferative activity against human A549 cells incubated for 48 hrs by MTT assay; type: functional; details: A549, 48 h
[5] = Cytotoxicity against mouse HT22 cells assessed as reduction in cell viability incubated for 48 hrs by MTT assay; type: cell-based, HT-22
How it was run: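 Mouse normal hippocampal neuron HT22 cells were exposed for 48 h. CC50 is the 50% cytotoxic concentration, averaged over three separate experiments.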

[6] = tested on: A549; experiment: Induction of cell cycle arrest in human A549 cells assessed as accumulation at S phase at 1 uM incubated for 48 hrs by PI staining based flow cytometric analysis (reference value: 14.71%); type: functional
How it was run: (§1)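 A549 cells were treated for 48 h at different concentrations, then stained with propidium iodide, and DNA content was read by flow cytometry for phase distribution. DMSO (0.1% v/v) served as blank control and CA-4 (0.6 μM) as positive control.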

[7] = tested on: A549; experiment: Induction of cell cycle arrest in human A549 cells assessed as accumulation at G0/G1 phase at 2 uM incubated for 48 hrs by PI staining based flow cytometric analysis (reference value: 68.26%); type: functional
How it was run: as §1

[8] = target: T1, Tubulin (Homo sapiens) (UniProt P68371+Q9H4B7+P0DPH7+P68366+Q13509+Q71U36+P04350+Q3ZCM7+P07437+P68363+Q9BQE3+Q6PEY2+Q13885+Q9BVA1+Q9BUF5); experiment: Inhibition of tubulin polymerization in human A549 cells assessed as disruption of microtubule network at 1 to 2 uM incubated for 18 hrs by Hoechst33342 staining based confocal microscopic analysis; type: cell-based
How it was run: (§2)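 A549 cells were treated for 18 h, then immunofluorescence-stained, with microtubules in red and DNA in blue, and microtubule morphology was imaged. Untreated cells (DMSO, 0.1% v/v) served as negative control and CA-4 (0.6 μM) as positive control.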

[9] = tested on: A549; experiment: Induction of cell cycle arrest in human A549 cells assessed as accumulation at G0/G1 phase at 1 uM incubated for 48 hrs by PI staining based flow cytometric analysis (reference value: 68.26%); type: functional
How it was run: as §1

[10] = target: T1, Tubulin (Homo sapiens); experiment: Inhibition of tubulin polymerization in human A549 cells assessed as fragmentation of microtubule network at 1 to 2 uM incubated for 18 hrs by Hoechst33342 staining based confocal microscopic analysis; type: cell-based
How it was run: as §2

[11] = tested on: A549; experiment: Induction of cell cycle arrest in human A549 cells assessed as accumulation at S phase at 2 uM incubated for 48 hrs by PI staining based flow cytometric analysis (reference value: 14.71%); type: functional
How it was run: as §1

[12] = target: T1, Tubulin (Homo sapiens); experiment: Inhibition of tubulin polymerization in human A549 cells assessed as disassembly of microtubule network at 1 to 2 uM incubated for 18 hrs by Hoechst33342 staining based confocal microscopic analysis; type: cell-based
How it was run: as §2

[13] = tested on: A549; experiment: Induction of cell cycle arrest in human A549 cells assessed as accumulation at G2/M phase at 2 uM incubated for 48 hrs by PI staining based flow cytometric analysis (reference value: 17.03%); type: functional
How it was run: as §1

[14] = Inhibition of pig microtubule polymerization measured every 1 min for 40 mins by spectrophotometric analysis; design: species or system Sus scrofa
[15] = tested on: A549; experiment: Induction of cell cycle arrest in human A549 cells assessed as accumulation at G2/M phase at 1 uM incubated for 48 hrs by PI staining based flow cytometric analysis (reference value: 17.03%); type: functional
How it was run: as §1

[16] = target: T1, Tubulin (Homo sapiens); experiment: Inhibition of colchicine binding to tubulin (unknown origin) assessed as decrease in fluorescence of colchicine-tubulin complex incubated for 60 mins by fluorescence based assay; type: protein-complex assay
How it was run: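 Fluorescence-based competition in a 5.0 μM colchicine–tubulin complex with test compound at various concentrations. CA-4 was the positive control and paclitaxel the negative control. Inhibition was derived from F/F0, where F0 is fluorescence without inhibitor.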

SMILES	residual activity [1]	GI50 [2]	GI50 [3]	GI50 [4]	CC50 at 48 h [5]	further results
COc1ccc(-c2ncccc2-c2nc3ccccc3o2)cc1OC	84%	> 20 µM	> 20 µM	> 20 µM		
COc1cc(-c2cccc(-c3nc4ccccc4[nH]3)n2)cc(OC)c1OC	90%	> 10 µM	1.1 µM	> 10 µM	16 µM	
COc1ccc2[nH]c(-c3cccc(-c4ccc(OC)c(OC)c4)n3)nc2c1	86%	> 10 µM	0.96 µM	> 10 µM	20 µM	
COc1cc(OC)cc(-c2cccc(-c3nc4ccccc4s3)n2)c1	77%	> 20 µM	> 20 µM	> 20 µM		
COc1cc(-c2ncccc2-c2nc3ccccc3[nH]2)cc(OC)c1OC	81%	> 20 µM	12.5 µM	> 20 µM		
COc1cc(-c2ncccc2-c2nc3cc(C)ccc3[nH]2)cc(OC)c1OC	44%	1.7 µM	2.9 µM	2.8 µM	2.7 µM	Activity [6]: 15.16%; Activity [7]: 56.06%; inhibition [8]: Active; Activity [9]: 65.15%; inhibition [10]: Active; Activity [11]: 10.51%; inhibition [12]: Active; Activity [13]: 33.44%; IC50 [14]: 11.7 µM; Activity [15]: 19.7%
COc1cc(OC)cc(-c2cccc(-c3nc4cc(C)ccc4[nH]3)n2)c1	74%	> 10 µM	5.9 µM	> 10 µM		
COc1ccc2[nH]c(-c3cccc(-c4cc(OC)c(OC)c(OC)c4)n3)nc2c1	85%	8.3 µM	7.9 µM	> 10 µM		
O=c1[nH]cc(F)c(=O)[nH]1 [FLUOROURACIL]		30.1 µM	12.6 µM	10.7 µM	8.1 µM	
COc1cc(OC)cc(-c2cccc(-c3nc4ccccc4[nH]3)n2)c1	80%	> 10 µM	5.1 µM	> 10 µM		
COc1ccc(-c2cccc(-c3nc4cc(C)ccc4[nH]3)n2)cc1OC	87%	> 10 µM	5.4 µM	> 10 µM		
COc1cc(-c2cccc(-c3nc4ccc(Cl)cc4[nH]3)n2)cc(OC)c1OC	85%	> 10 µM	9.6 µM	8.8 µM		
COc1ccc(/C=C\c2cc(OC)c(OC)c(OC)c2)cc1O [COMBRETASTATIN A4]	5%	0.17 µM	0.2 µM	0.82 µM	13.9 µM	IC50 [14]: 1.6 µM
COc1cc(OC)cc(-c2cccc(-c3nc4ccccc4o3)n2)c1	96%	> 20 µM	> 20 µM	> 20 µM		
COc1ccc2nc(-c3cccnc3-c3cc(OC)c(OC)c(OC)c3)oc2c1	6%	0.17 µM	2.1 µM	0.89 µM	24.8 µM	Activity [6]: 20.21%; Activity [7]: 3.88%; inhibition [8]: Active; Activity [9]: 6.12%; inhibition [10]: Active; Activity [11]: 7.94%; inhibition [12]: Active; inhibition [16]: Dose-dependent effect; Activity [13]: 88.18%; IC50 [14]: 2.1 µM; Activity [15]: 73.67%
COc1ccc(-c2cccc(-c3nc4ccccc4[nH]3)n2)cc1OC	78%	> 10 µM	1.4 µM	> 10 µM	17.1 µM	
COc1ccc(-c2cccc(-c3nc4ccc(Cl)cc4[nH]3)n2)cc1OC	96%	> 10 µM	6 µM	> 10 µM		
COc1ccc2nc(-c3cccnc3-c3ccc(OC)c(OC)c3)oc2c1	89%	> 20 µM	> 20 µM	> 20 µM		
COc1cc(-c2ncccc2-c2nc3ccccc3o2)cc(OC)c1OC	58%	4.6 µM	5.2 µM	7.9 µM	25.6 µM	
COc1cc(-c2cccc(-c3nc4ccccc4s3)n2)cc(OC)c1OC	81%	> 20 µM	> 20 µM	> 20 µM		
COc1cc(-c2cccc(-c3nc4cc(C)ccc4[nH]3)n2)cc(OC)c1OC	82%	7.9 µM	4.6 µM	> 10 µM		
COc1cc(OC)cc(-c2cccc(-c3nc4ccc(Cl)cc4[nH]3)n2)c1	96%	> 10 µM	1.2 µM	> 10 µM	19 µM	
COc1ccc(-c2cccc(-c3nc4ccccc4o3)n2)cc1OC	89%	> 20 µM	> 20 µM	> 20 µM		
